Source: ChEMBL document CHEMBL1125912, “Topically active carbonic anhydrase inhibitors. 4. [(Hydroxyalkyl)sulfonyl]benzene and [(hydroxyalkyl)sulfonyl]thiophenesulfonamides” (J Med Chem, 1991)
Converted amounts (≈) assume the structure as drawn.

Assays:
[1] = Dissociation constant (pKa) (determined in 30% EtOH/water); type: physicochemical
[2] = Solubility (buffer pH 7.4); type: physicochemical; settings: read-out: S
Method in brief: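 Solubility in 50 mM phosphate buffer, pH 7.4.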

[3] = Partition coefficient (pH 7.4); type: ADME; settings: octanol/water
Method in brief: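 1-Octanol/phosphate buffer partition at pH 7.4 and 0.1 ionic strength. The compound was equilibrated between the phases and the concentration in each phase was measured by UV spectrophotometry.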

Carbonic anhydrase 2 = Carbonic anhydrase 2 (Homo sapiens, UniProt P00918); assay: Inhibitory activity against human carbonic anhydrase II using pH stat assay; type: functional; settings: read-out: I50
Oryctolagus cuniculus [4] = assay: Tested in vivo for the IOP (intraocular pressure) recovery after 50 uL dose of 2% concentration in albino rabbits.; type: functional, Eye
Method in brief: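 Conscious albino rabbits. Aqueous humor production was assessed indirectly by IOP recovery rate. A single bilateral 50-µL instillation of 2% (w/v) in 0.5% aqueous (hydroxyethyl)cellulose vehicle was given. Results are percent change from control, tested by Dunnett's two-tailed test (P<0.05).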

Oryctolagus cuniculus [5] = species on record: Oryctolagus cuniculus; assay: Maximum fall in IOP after 50uL dose of 0.5% concentration in alpha-CT rabbit model; ns = 'no significant statistical change'; type: functional, organism-based
Method in brief: (§1)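 Alpha-chymotrypsinized rabbit model of ocular hypertension. Single 50-µL bilateral instillation of a 0.5% (w/v) solution in 0.5% aqueous (hydroxyethyl)cellulose vehicle. Read-out is the fall in IOP.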

Oryctolagus cuniculus [6] = species on record: Oryctolagus cuniculus; assay: Maximum fall in IOP after 50 uL dose of 0.5% concentration in alpha-CT rabbit model.; type: functional; method in brief: as §1
Oryctolagus cuniculus [7] = species on record: Oryctolagus cuniculus; assay: Maximum fall in IOP after 50 microL dose of 0.5% concentration in alpha-CT rabbit model.; type: functional; method in brief: as §1
Oryctolagus cuniculus [8] = species on record: Oryctolagus cuniculus; assay: Maximum fall in IOP after 50 uL dose of 0.5% concentration in alpha-CT rabbit model; type: functional; method in brief: as §1

| SMILES | pKa [1] | solubility [2] [µg/mL] | D [3] | IC50 (Carbonic anhydrase 2) [µM] | Change from control (Oryctolagus cuniculus [4]) [%] | Max fall in IOP (Oryctolagus cuniculus [5]) | Max fall in IOP (Oryctolagus cuniculus [6]) [mmHg] | Max fall in IOP (Oryctolagus cuniculus [7]) [mmHg] | Max fall in IOP (Oryctolagus cuniculus [8]) [mmHg] |
| --- | --- | --- | --- | --- | --- | --- | --- | --- | --- |
| CC(C)(O)CCSc1ccc(S(N)(=O)=O)cc1 | 10 | 400 (≈ 1.45 mM) | 25.2 | 0.02 | -51 | No significance | – | – | – |
| CC(=O)OCCCCCc1ccc(S(N)(=O)=O)cc1 | 10.3 | 1200 (≈ 4.21 mM) | 73 | – | -33 | – | -6.4 | – | – |
| NS(=O)(=O)c1ccc(SCCO)c(C(=O)O)c1 | 10.4 | 9300 (≈ 33.5 mM) | 0.01 | – | – | – | – | – | – |
| CC(=O)Oc1ccc2cc(S(N)(=O)=O)sc2c1 | – | – | – | – | -43 | – | – | -5.5 | – |
| NS(=O)(=O)c1cc2ccc(O)cc2s1 | – | – | – | – | -31 | – | – | -5.4 | – |
| NS(=O)(=O)c1cc2c(s1)S(=O)(=O)CCC2O (stereo not drawn) | 8.2 | – | – | – | -40 | – | -6.9 | – | – |
| CC(=O)OCCS(=O)(=O)c1ccc(S(N)(=O)=O)s1 | 8.65 | 880 (≈ 2.81 mM) | 1.3 | 0.0055 | – | – | – | – | – |
| CC(C)CNCCCS(=O)(=O)c1ccc(S(N)(=O)=O)s1 | 9.3 | – | 0.45 | 0.018 | – | – | – | – | – |
| NS(=O)(=O)c1ccc(SCCO)cc1 | 9.27 | 3500 (≈ 15 mM) | 2.3 | – | – | – | – | – | – |
| CC(C)COC(=O)OCCCS(=O)(=O)c1ccc(S(N)(=O)=O)s1 | – | 80 (≈ 0.208 mM) | – | – | – | – | – | – | – |
| CC(=O)OCCCS(=O)(=O)c1ccc(S(N)(=O)=O)s1 | 8.05 | 920 (≈ 2.81 mM) | 1.47 | 0.005 | – | – | – | – | – |
| NS(=O)(=O)c1ccc(SCCCO)s1 | 9.32 | 9500 (≈ 37.5 mM) | 7 | 0.01 | – | – | – | – | – |
| NS(=O)(=O)c1ccc(SCCCCO)s1 | 9.5 | 9300 (≈ 34.8 mM) | 9 | 0.003 | – | – | – | – | – |
| NS(=O)(=O)c1ccc(S(=O)(=O)CCO)s1 | 8.65 | 22000 (≈ 81.1 mM) | 0.29 | 0.006 | – | – | – | – | – |
| NS(=O)(=O)c1ccc(SCCO)s1 | 9.46 | 49000 (≈ 205 mM) | 2.4 | 0.03 | – | – | – | – | – |
| NS(=O)(=O)c1ccc(SCCCO)cc1 | 10.2 | 1400 (≈ 5.66 mM) | 6.25 | 0.02 | – | – | – | – | – |
| COCC(=O)OCCCS(=O)(=O)c1ccc(S(N)(=O)=O)s1 | 8.1 | 970 (≈ 2.71 mM) | 0.72 | 0.0045 | – | – | – | – | – |
| CC(=O)OCCCCc1ccc(S(N)(=O)=O)cc1 | 10.5 | 8000 (≈ 29.5 mM) | – | – | – | – | – | – | – |
| CC(=O)OCCCc1ccc(S(N)(=O)=O)cc1 | 10.2 | 1600 (≈ 6.22 mM) | 9.6 | – | -18 | – | – | -4.5 | – |
| NS(=O)(=O)c1ccc(SCCO)c([N+](=O)[O-])c1 | 9.42 | 500 (≈ 1.8 mM) | 2.4 | 0.021 | – | – | – | – | – |
| NS(=O)(=O)c1ccc(S(=O)(=O)CC(O)CO)cc1 (stereo not drawn) | 9.35 | 14900 (≈ 50.5 mM) | – | – | – | – | – | – | – |

Second part, led by results:

| pKa [1] | solubility [2] [µg/mL] | D [3] | IC50 (Carbonic anhydrase 2) [µM] | SMILES | Change from control (Oryctolagus cuniculus [4]) [%] | Max fall in IOP (Oryctolagus cuniculus [5]) | Max fall in IOP (Oryctolagus cuniculus [6]) [mmHg] | Max fall in IOP (Oryctolagus cuniculus [7]) [mmHg] | Max fall in IOP (Oryctolagus cuniculus [8]) [mmHg] |
| --- | --- | --- | --- | --- | --- | --- | --- | --- | --- |
| 9.94 | 8800 (≈ 30.2 mM) | 0.01 | 10 | NS(=O)(=O)c1ccc(SCCCO)c(C(=O)O)c1 | – | – | – | – | – |
| 9.28 | 3500 (≈ 11.4 mM) | 0.82 | 0.025 | CC(C)(O)CCS(=O)(=O)c1ccc(S(N)(=O)=O)cc1 | – | – | – | – | – |
| 10.2 | 800 (≈ 3.06 mM) | 8.48 | 0.009 | NS(=O)(=O)c1ccc(SCCCCO)cc1 | – | – | – | – | – |
| 9.25 | 600 (≈ 2.18 mM) | 10.9 | 0.0043 | NS(=O)(=O)c1ccc(SCCCCCO)cc1 | – | – | – | – | – |
| 9.6 | 2100 (≈ 7.16 mM) | 0.25 | 0.007 | NS(=O)(=O)c1ccc(S(=O)(=O)CCCCO)cc1 | – | – | – | – | – |
| 9.45 | 280 (≈ 0.994 mM) | 39 | 0.009 | NS(=O)(=O)c1ccc(SCCCO)c(Cl)c1 | – | – | – | – | – |
| 9.18 | 4300 (≈ 13.8 mM) | 0.55 | 0.004 | NS(=O)(=O)c1ccc(S(=O)(=O)CCCCO)c(F)c1 | – | – | – | – | – |
| 10.3 | 14700 (≈ 64.1 mM) | 3.7 | 0.015 | NS(=O)(=O)c1ccc(CCCCO)cc1 | – | – | – | – | – |
| 9.76 | 6000 (≈ 23.9 mM) | 5.3 | 0.009 | NS(=O)(=O)c1ccc(SCCO)c(F)c1 | -34 | No significance | – | – | – |
| 9.82 | 1000 (≈ 3.58 mM) | 19 | 0.0015 | NS(=O)(=O)c1ccc(SCCCCO)c(F)c1 | – | – | – | – | – |
| – | – | – | 0.02 | NS(=O)(=O)c1ccc(CCCO)c(F)c1 | – | – | – | – | – |
| 9.28 | 53000 (≈ 164 mM) | 0.002 | 0.9 | NS(=O)(=O)c1ccc(S(=O)(=O)CCCO)c(C(=O)O)c1 | – | – | – | – | – |
| 9.15 | 8400 (≈ 28.5 mM) | 0.33 | 0.023 | Nc1cc(S(N)(=O)=O)ccc1S(=O)(=O)CCCO | – | – | – | – | – |
| 8.98 | 7200 (≈ 25.8 mM) | 0.23 | 0.012 | NS(=O)(=O)c1ccc(S(=O)(=O)CCCO)cc1 | -37 | No significance | – | – | – |
| 10.2 | 20000 (≈ 92.9 mM) | 1.48 | 0.064 | NS(=O)(=O)c1ccc(CCCO)cc1 | – | – | – | – | – |
| 9.3 | 1300 (≈ 4.26 mM) | 5.5 | 0.7 | COC(=O)c1cc(S(N)(=O)=O)ccc1SCCCO | -30 | – | – | – | -4.5 |
| 8 | 800 (≈ 2.47 mM) | 0.9 | – | NS(=O)(=O)c1ccc(S(=O)(=O)CCCO)c([N+](=O)[O-])c1 | – | – | – | – | – |
| 9.02 | 6600 (≈ 22.2 mM) | 0.39 | 0.0045 | NS(=O)(=O)c1ccc(S(=O)(=O)CCCO)c(F)c1 | -43 | – | – | – | -6.2 |
| 9 | 3300 (≈ 11.6 mM) | 0.25 | 0.005 | NS(=O)(=O)c1ccc(S(=O)(=O)CCO)c(F)c1 | -37 | No significance | – | – | – |
| 9.64 | 900 (≈ 3.39 mM) | 9.8 | 0.0035 | NS(=O)(=O)c1ccc(SCCCO)c(F)c1 | -30 | – | – | – | -3.6 |
| 9.38 | 6600 (≈ 24.9 mM) | 0.14 | 0.024 | NS(=O)(=O)c1ccc(S(=O)(=O)CCO)cc1 | -41 | – | -10.8 | – | – |
| 9.38 | 100 (≈ 0.342 mM) | 9.1 | 0.023 | NS(=O)(=O)c1ccc(SCCCO)c([N+](=O)[O-])c1 | – | – | – | – | – |
| 9.2 | 33400 (≈ 103 mM) | 0.34 | 0.03 | COC(=O)c1cc(S(N)(=O)=O)ccc1S(=O)(=O)CCO | -24 | – | – | – | -6.3 |
| 8.9 | 1500 (≈ 4.45 mM) | 0.5 | 0.02 | COC(=O)c1cc(S(N)(=O)=O)ccc1S(=O)(=O)CCCO | – | – | – | – | – |
| 8.67 | 9900 (≈ 33.1 mM) | 0.46 | 0.0023 | NS(=O)(=O)c1ccc(S(=O)(=O)CCCCO)s1 | – | – | – | – | – |
| 9.5 | 13200 (≈ 47.1 mM) | 0.25 | 0.051 | Nc1cc(S(N)(=O)=O)ccc1S(=O)(=O)CCO | – | – | – | – | – |
| 10.3 | 2600 (≈ 10.7 mM) | 11 | 0.008 | NS(=O)(=O)c1ccc(CCCCCO)cc1 | -38 | – | – | – | – |
| 8.32 | 14600 (≈ 51.2 mM) | 0.44 | 0.006 | NS(=O)(=O)c1ccc(S(=O)(=O)CCCO)s1 | – | – | – | – | – |
